Activity calls are given as the source filed them. The calls are words filed in the database; no cut-off is given here.
Experiments:
Type in all cases: functional, cell-based
T98G = experiment: Cytotoxicity against human T98G cells after 48 hrs by MTT assay
Method in brief: (§1)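 Adherent lines from ATCC, grown in DMEM with 2 mM L-glutamine, 10% heat-inactivated FBS and 1% pen/strep, used for up to 10 passages. 3 × 10^3 cells were seeded per well and left overnight at 37 °C in 5% CO2. Serial dilutions (1-50 µM) were added for 48 h. MTT (5 mg/mL stock) was added for 3 h, then solubilised in 50% DMF/20% SDS at pH 4.5. OD was read at 620 nm, with viability given as % of 0.1% DMSO controls.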

M14 = experiment: Cytotoxicity against human M14 cells after 48 hrs by MTT assay; method in brief: as §1
A549 = experiment: Cytotoxicity against human A549 cells after 48 hrs by MTT assay; method in brief: as §1
MCF7 = experiment: Cytotoxicity against human MCF7 cells after 48 hrs by MTT assay; method in brief: as §1
FRO = experiment: (§2) Cytotoxicity against human FRO cells after 48 hrs by MTT assay; method in brief: as §1
SAOS-2 = experiment: Cytotoxicity against human Saos2 cells after 48 hrs by MTT assay; method in brief: as §1
U-937 = experiment: Cytotoxicity against human U937 cells after 48 hrs by MTT assay
Method in brief: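 U937 cells were grown in RPMI with 2 mM L-glutamine, 10% FBS and 1% pen/strep, for no more than 10 passages. 3 × 10^3 cells per well were plated and incubated overnight at 37 °C in 5% CO2, then exposed to serial dilutions (1-50 µM) for 48 h. MTT (5 mg/mL stock) was added for 3 h, followed by lysis in 50% DMF/20% SDS at pH 4.5. OD was read at 620 nm, and viability was expressed against 0.1% DMSO controls.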

[1] = as §2; method in brief: as §1

Row | Compound | Activity (T98G) | Activity (M14) | Activity (A549) | Activity (MCF7) | Activity (FRO) | Activity (SAOS-2) | Activity (U-937) | IC50 (T98G) [µM] | IC50 (M14; M14, 48 h) [µM] | IC50 (A549; A549, 48 h) [µM] | IC50 (MCF7; MCF7, 48 h) [µM] | IC50 [1] [µM] | IC50 (SAOS-2; SAOS-2, 48 h) [µM] | IC50 (U-937; U-937, 48 h) [µM]
1 | C=C1C[C@@H](O[C@@H]2O[C@H](CO[C@@H]3OC[C@](O)(CO)[C@H]3O)[C@@H](O)[C@H](O)[C@H]2O)[C@@H]2C(C)(C)[C@H](O)CC[C@@]2(C)[C@@H]1COc1ccc2ccc(=O)oc2c1 | inactive | inactive | inactive | inactive | inactive | inactive | inactive | – | – | – | – | – | – | –
2 | CC1=CC[C@@H]2C(C)(C)[C@H](O)CC[C@@]2(C)[C@@H]1COc1ccc2ccc(=O)oc2c1 [FESELOL] | – | – | – | – | – | – | – | > 10 | > 10 | > 10 | > 10 | > 10 | > 10 | 8
3 | C=C1C[C@@H](O[C@@H]2O[C@H](CO)[C@@H](O)[C@H](O)[C@H]2O)[C@@H]2C(C)(C)[C@@H](O)CC[C@@]2(C)[C@@H]1COc1ccc2ccc(=O)oc2c1 | inactive | inactive | inactive | inactive | inactive | inactive | inactive | – | – | – | – | – | – | –
4 | C=C1C[C@@H](O[C@@H]2O[C@H](CO)[C@@H](O)[C@H](O)[C@H]2O)[C@@H]2C(C)(C)[C@H](O)CC[C@@]2(C)[C@@H]1COc1ccc2ccc(=O)oc2c1 | inactive | inactive | inactive | inactive | inactive | inactive | inactive | – | – | – | – | – | – | –
5 | CC1(C)[C@H](O)CC[C@]2(C)[C@@H]1C=C[C@](C)(O)[C@H]2COc1ccc2ccc(=O)oc2c1 | inactive | inactive | inactive | inactive | inactive | inactive | inactive | – | – | – | – | – | – | –
